Test results as given in ChEMBL document CHEMBL5532695, “4-Trifluoromethyl bithiazoles as broad-spectrum antimicrobial agents for virus-related bacterial infections or co-infections” (RSC Med Chem, 2024).
pEC50, pIC50: −log10 of the molar value. ≈ marks a conversion by molar mass, not a printed value.

What was measured:
[1] = test system: Staphylococcus aureus; experiment: Antibacterial activity against Staphylococcus aureus; type: functional
[2] = test system: rhinovirus A16; experiment: microbe, parasite or virus in culture; conditions: Rhinovirus A, HeLa, 48 h
[3] = test system: rhinovirus A16; experiment: Antiviral activity against 7 times N-(4'-(Trifluoromethyl)-2-((3-(trifluoromethyl)phenyl)amino)-[4,5'-bithiazol]-2'-yl)benzamide passaged resistance model of Human rhinovirus 16 infected in human HeLa cells assessed as inhibition of viral replication; type: functional, organism-based; conditions: Rhinovirus A
Method in brief: (§1)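 HeLa cells infected with RVA16 and serially passaged under compound, supernatants harvested at extensive CPE (3–6 dpi), clarified and titrated on HeLa; each passage used prior virus at MOI 0.01, drug concentration doubled when possible; after 7 passages RNA sequenced. Antiviral read-out: HeLa at 33 °C, 48 h, VP3 immunostaining with HRP secondary; EC50 from variable-slope sigmoidal fit.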

[4] = test system: rhinovirus A16; experiment: Antiviral activity against 7 times rupintrivir passaged resistance model of Human rhinovirus 16 infected in human HeLa cells assessed as inhibition of viral replication; type: functional, organism-based; conditions: Rhinovirus A; method in brief: as §1
[5] = Cytotoxicity against african green monkey Vero E6 cells assessed as reduction in cell viability by MTT assay; type: toxicity, cell-based; conditions: chlorocebus sabaeus, Vero E6 cells (Vero C1008)
Method in brief: (§2)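 MTT viability on HeLa or VeroE6 cells, run in parallel with the antiviral assays. CC50 from variable-slope sigmoidal dose–response regression.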

[6] = test system: Staphylococcus aureus; experiment: Bactericidal activity against Staphylococcus aureus ATCC 25923 assessed as reduction in microbial growth measured after 18 hrs by CLSI based broth microdilution method; type: functional
Method in brief: (§3)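 MBC by CLSI broth microdilution in Mueller–Hinton medium, triplicate. Inoculum 5 × 10^4 CFU per well. Read after 18 h at 35 ± 2 °C.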

[7] = test system: Staphylococcus aureus; experiment: Bactericidal activity against methicillin-resistant Staphylococcus aureus ATCC 43300 assessed as reduction in microbial growth measured after 18 hrs by CLSI based broth microdilution method; type: functional
[8] = test system: Pseudomonas aeruginosa; experiment: Synergistic antibacterial activity against Pseudomonas aeruginosa ATCC 27853 incubated for 18 to 24 hrs in presence of colistin by broth microdilution method; type: functional; conditions: time 18-24 hrs
[9] = test system: Staphylococcus epidermidis; experiment: Bactericidal activity against linezolid-resistant Staphylococcus epidermidis SI-1266 assessed as reduction in microbial growth measured after 18 hrs by CLSI based broth microdilution method; type: functional
[10] = test system: enterovirus D68; experiment: microbe, parasite or virus in culture; conditions: Enterovirus D, HeLa, 48 h
[11] = test system: Staphylococcus epidermidis; experiment: Antibacterial activity against linezolid-resistant Staphylococcus epidermidis SI-1266 assessed as reduction in microbial growth measured after 18 hrs by CLSI based broth microdilution method; type: functional
Method in brief: (§4)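 Gram-positive clinical isolates; compounds dissolved in DMSO (50 mg mL−1 stock) and diluted in medium; MIC by CLSI broth microdilution in Mueller–Hinton medium, inoculum 5 × 10^4 CFU per well, read after 18 h at 35 ± 2 °C; triplicate.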

[12] = test system: Enterococcus faecalis; experiment: Antibacterial activity against Enterococcus faecalis ATCC 29212 assessed as reduction in microbial growth measured after 18 hrs by CLSI based broth microdilution method; type: functional
Method in brief: (§5)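 MIC by CLSI broth microdilution in Mueller–Hinton medium, triplicate. Inoculum 5 × 10^4 CFU per well. Compounds taken up in DMSO (50 mg mL−1 stock) and diluted in medium. Read after 18 h at 35 ± 2 °C.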

[13] = test system: Zika virus; experiment: microbe, parasite or virus in culture; conditions: Vero C1008, 72 h
[14] = test system: Enterococcus faecium; experiment: Bactericidal activity against Vancomycin resistant Enterococcus faecium SI-3856B assessed as reduction in microbial growth measured after 18 hrs by CLSI based broth microdilution method; type: functional
[15] = test system: Staphylococcus haemolyticus; experiment: Antibacterial activity against oxacillin-resistant Staphylococcus haemolyticus SI-6/2011 assessed as reduction in microbial growth measured after 18 hrs by CLSI based broth microdilution method; type: functional; method in brief: as §4
[16] = test system: Enterococcus faecalis; experiment: Bactericidal activity against Enterococcus faecalis ATCC 29212 assessed as reduction in microbial growth measured after 18 hrs by CLSI based broth microdilution method; type: functional; method in brief: as §3
[17] = test system: Enterococcus faecium; experiment: Bactericidal activity against Vancomycin resistant Enterococcus faecium SI-1831 assessed as reduction in microbial growth measured after 18 hrs by CLSI based broth microdilution method; type: functional
[18] = test system: Staphylococcus haemolyticus; experiment: Bactericidal activity against oxacillin-resistant Staphylococcus haemolyticus SI-6/2011 assessed as reduction in microbial growth measured after 18 hrs by CLSI based broth microdilution method; type: functional
[19] = target: Phosphatidylinositol 4-kinase beta (Homo sapiens, UniProt Q9UBF8); experiment: Inhibition of recombinant full length his tagged PI4KB (unknown origin) incubated for 10 mins in presence of ATP by ADP-glo kinase assay
[20] = test system: Enterococcus faecium; experiment: Antibacterial activity against Vancomycin resistant Enterococcus faecium SI-3856B assessed as reduction in microbial growth measured after 18 hrs by CLSI based broth microdilution method; type: functional; method in brief: as §4
[21] = test system: Escherichia coli; experiment: Synergistic antibacterial activity against Escherichia coli CCUGT incubated for 18 to 24 hrs in presence of colistin by broth microdilution method; type: functional; conditions: time 18-24 hrs
[22] = test system: Enterococcus faecium; experiment: Antibacterial activity against Vancomycin resistant Enterococcus faecium SI-1831 assessed as reduction in microbial growth measured after 18 hrs by CLSI based broth microdilution method; type: functional; method in brief: as §4
[23] = test system: Streptococcus pyogenes; experiment: Antibacterial activity against Streptococcus pyogenes ATCC 12344 assessed as reduction in microbial growth measured after 18 hrs by CLSI based broth microdilution method; type: functional; method in brief: as §5
[24] = Cytotoxicity against human HeLa cells assessed as reduction in cell viability by MTT assay; type: toxicity, cell-based; method in brief: as §2
[25] = test system: Escherichia coli; experiment: Synergistic antibacterial activity against colistin resistant mcr-positive Escherichia coli SI-63 incubated for 18 to 24 hrs in presence of colistin by broth microdilution method; type: functional; conditions: time 18-24 hrs
Method in brief: (§6)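 Minimum antibacterial concentration (MAC) by broth microdilution in Mueller–Hinton medium with a fixed subinhibitory colistin concentration of 2 μg mL−1 against colistin-resistant Gram-negative clinical isolates; inoculum 5 × 10^4 CFU per well, 35 ± 2 °C; triplicate.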

[26] = test system: Enterococcus faecium; experiment: Bactericidal activity against Vancomycin/teicoplanin resistant Enterococcus faecium SI-759 assessed as reduction in microbial growth measured after 18 hrs by CLSI based broth microdilution method; type: functional
[27] = test system: Streptococcus pyogenes; experiment: Bactericidal activity against Streptococcus pyogenes ATCC 12344 assessed as reduction in microbial growth measured after 18 hrs by CLSI based broth microdilution method; type: functional; method in brief: as §3
[28] = test system: Staphylococcus warneri; experiment: Antibacterial activity against oxacillin-resistant Staphylococcus warneri SI-5/2011 assessed as reduction in microbial growth measured after 18 hrs by CLSI based broth microdilution method; type: functional; method in brief: as §4
[29] = test system: Acinetobacter baumannii; experiment: Synergistic antibacterial activity against colistin/carbapenem resistant MDR Acinetobacter baumannii N50 incubated for 18 to 24 hrs in presence of colistin by broth microdilution method; type: functional; conditions: time 18-24 hrs; method in brief: as §6
[30] = test system: Acinetobacter baumannii; experiment: Synergistic antibacterial activity against Acinetobacter baumannii ATCC 17978 incubated for 18 to 24 hrs in presence of colistin by broth microdilution method; type: functional; conditions: time 18-24 hrs
[31] = test system: Staphylococcus aureus; experiment: Antibacterial activity against Staphylococcus aureus ATCC 25923 assessed as reduction in microbial growth measured after 18 hrs by CLSI based broth microdilution method; type: functional; method in brief: as §5
[32] = test system: Enterococcus faecium; experiment: Antibacterial activity against Vancomycin/teicoplanin resistant Enterococcus faecium SI-759 assessed as reduction in microbial growth measured after 18 hrs by CLSI based broth microdilution method; type: functional; method in brief: as §4
[33] = test system: Staphylococcus aureus; experiment: Antibacterial activity against methicillin-resistant Staphylococcus aureus ATCC 43300 assessed as reduction in microbial growth measured after 18 hrs by CLSI based broth microdilution method; type: functional; method in brief: as §4
[34] = test system: Staphylococcus warneri; experiment: Bactericidal activity against oxacillin-resistant Staphylococcus warneri SI-5/2011 assessed as reduction in microbial growth measured after 18 hrs by CLSI based broth microdilution method; type: functional
[35] = test system: Pseudomonas aeruginosa; experiment: Synergistic antibacterial activity against colistin resistant MDR Pseudomonas aeruginosa SI-270 incubated for 18 to 24 hrs in presence of colistin by broth microdilution method; type: functional; conditions: time 18-24 hrs; method in brief: as §6
[36] = test system: Bacillus subtilis; experiment: Antibacterial activity against Bacillus subtilis ATCC 6633 assessed as reduction in microbial growth measured after 18 hrs by CLSI based broth microdilution method; type: functional; method in brief: as §5
[37] = test system: Klebsiella pneumoniae; experiment: Synergistic antibacterial activity against Klebsiella pneumoniae ATCC 13833 incubated for 18 to 24 hrs in presence of colistin by broth microdilution method; type: functional; conditions: time 18-24 hrs
[38] = test system: Bacillus subtilis; experiment: Bactericidal activity against Bacillus subtilis ATCC 6633 assessed as reduction in microbial growth measured after 18 hrs by CLSI based broth microdilution method; type: functional; method in brief: as §3

Chain of Phosphatidylinositol 4-kinase beta (Q9UBF8 whole entry): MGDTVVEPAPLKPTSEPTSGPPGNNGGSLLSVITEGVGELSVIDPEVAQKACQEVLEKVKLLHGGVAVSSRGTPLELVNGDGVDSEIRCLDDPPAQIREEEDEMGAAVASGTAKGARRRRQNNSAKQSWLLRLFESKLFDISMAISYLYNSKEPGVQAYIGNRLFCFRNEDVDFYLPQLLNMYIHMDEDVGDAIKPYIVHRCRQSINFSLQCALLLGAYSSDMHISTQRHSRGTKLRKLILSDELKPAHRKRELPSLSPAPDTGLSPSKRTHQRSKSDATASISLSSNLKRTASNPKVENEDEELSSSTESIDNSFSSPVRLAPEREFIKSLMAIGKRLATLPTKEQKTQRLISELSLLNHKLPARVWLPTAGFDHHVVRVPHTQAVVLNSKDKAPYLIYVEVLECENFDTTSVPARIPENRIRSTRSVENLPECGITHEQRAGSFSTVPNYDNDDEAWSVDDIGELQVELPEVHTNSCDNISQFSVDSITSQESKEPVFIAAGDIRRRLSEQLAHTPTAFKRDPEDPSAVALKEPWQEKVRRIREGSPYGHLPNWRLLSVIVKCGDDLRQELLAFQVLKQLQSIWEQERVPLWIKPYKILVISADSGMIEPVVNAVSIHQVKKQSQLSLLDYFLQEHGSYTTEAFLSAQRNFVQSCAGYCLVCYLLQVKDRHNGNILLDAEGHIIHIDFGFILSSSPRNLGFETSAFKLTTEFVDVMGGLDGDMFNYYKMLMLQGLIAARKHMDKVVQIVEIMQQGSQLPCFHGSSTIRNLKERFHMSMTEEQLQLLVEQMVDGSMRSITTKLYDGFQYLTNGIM

For `CC(C)(C)C(=O)Nc1nc(C(F)(F)F)c(-c2csc(Nc3cccc(C(=O)O)c3)n2)s1`, the MIC [1] was 32 µg/mL (≈ 68 µM).

`CC(C)S(=O)(=O)n1c(N)nc2ccc(/C(=N/O)c3ccccc3)cc21` [ENVIROXIME] gave a pEC50 [2] of 7.31, a pEC50 [3] of 7.57 and a pEC50 [4] of 7.57.

`CC(C)(C)C(=O)Nc1nc(C(F)(F)F)c(-c2csc(Nc3cccc(C(F)(F)F)n3)n2)s1` showed a CC50 [5] of 46 µM, an MBC [6] greater than 32 µg/mL and an MBC [7] greater than 64 µg/mL. It also gave a pIC50 [2] of 5.04, an MAC [8] greater than 64 µg/mL and an MBC [9] greater than 64 µg/mL. For the same molecule, the pIC50 [10] was 5.17, the MIC [11] was greater than 64 µg/mL and the MIC [12] was 8 µg/mL. For the same molecule, the pIC50 [13] was 5.16, the MBC [14] was greater than 64 µg/mL and the MIC [15] was greater than 64 µg/mL. It also gave an MBC [16] of 16 µg/mL, an MBC [17] greater than 64 µg/mL and an MBC [18] greater than 64 µg/mL. For the same molecule, the IC50 [19] was “Not Active”, the MIC [20] was greater than 64 µg/mL and the MAC [21] was 2 µg/mL. For the same molecule, the MIC [22] was greater than 64 µg/mL, the MIC [23] was 8 µg/mL and the CC50 [24] was 31.8 µM. The MAC [25] was 1 µg/mL, the MBC [26] was greater than 64 µg/mL and the MBC [27] was 8 µg/mL. It also gave an MIC [28] greater than 64 µg/mL, an MAC [29] of 0.06 µg/mL and an MAC [30] of 4 µg/mL. For the same molecule, the MIC [31] was 32 µg/mL, the MIC [32] was 64 µg/mL and the MIC [33] was 16 µg/mL. The MBC [34] was greater than 64 µg/mL, the MAC [35] was 64 µg/mL and the MIC [36] was 8 µg/mL. It also gave an MAC [37] of 2 µg/mL and an MBC [38] of 16 µg/mL.
